Assay type in all cases: functional
In experiment [1] the test system is Rattus norvegicus. The experiment is described as follows: Hypoglycemic activity was tested in rats at a standard dose of 100 mg/kg and calculated as percent of vehicle control after 2 hours (six rats per group). An outline of the steps: (§1)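 Fed male Sprague-Dawley CD rats (280-320 g), six per group, 100 mg/kg po as solution in water or suspension in 0.5% carboxymethylcellulose (1 mL/kg); parallel vehicle controls. Tail-vein blood (0.3 mL) taken 2 and 4 h post-dose into EDTA and Trasylol; plasma glucose by glucose oxidase-peroxidase, expressed as percent of vehicle control; Student-Newman-Keuls test for significance.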

Experiment [2] deals with Rattus norvegicus. Nature of the experiment: Hypoglycemic activity was tested in rats at a standard dose of 100 mg/kg and calculated as percent of vehicle control after 4 hours (six rats per group). An outline of the steps: as §1
The species entered for experiment [3] is Rattus norvegicus. Nature of the experiment: Potency to dissociate hypoglycemic activity relative to compound 38. In outline:
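Three-point oral dose-response in fed male Sprague-Dawley CD rats, eight per group, with the reference standard run alongside; 10, 30 and 100 mg/kg po (some studies 10, 20, 50 mg/kg). Rats exsanguinated by decapitation at 4 h; blood into EDTA and Trasylol, plasma glucose by glucose oxidase-peroxidase; potency relative to standard.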

In ChEMBL document CHEMBL1126286, “Oral hypoglycemic agents. Pyrimido[1,2-a]indoles and related compounds” (1992) one finds Blood glucose and Relative potency data, which are given here for 47 molecules.

Regarding `CC1(C)CN=C2N(C1)c1ccccc1C2(N)c1ccccc1.Cl.Cl` (stereo unspecified), the values for the Blood glucose in the experiment with Rattus norvegicus [1] and in the experiment on Rattus norvegicus [2] were 78% and 68%, respectively. In the experiment filed under Rattus norvegicus [3], this molecule gave a Relative potency of 0.9.

In the case of `Cl.Cl.NC1(c2ccccc2)C2=NCCCN2c2ccccc21` (stereo unspecified), the Blood glucose is 84% with Rattus norvegicus [1] and 93% in the experiment on Rattus norvegicus [2]. This molecule had a Relative potency in the experiment filed under Rattus norvegicus [3] of 0.47.

As to `Cl.Cl.OC1(c2ccccc2)C2=NCC3(CCNCC3)CN2c2ccccc21` (stereo unspecified), the Blood glucose in the experiment on Rattus norvegicus [1] is reported as 102%; with Rattus norvegicus [2], 92%.

In the case of `CC1(C)CN=C2N(C1)c1ccccc1C2(NC(=O)c1ccccc1)c1ccccc1.Cl` (stereo unspecified), the Blood glucose in the experiment with Rattus norvegicus [1] is recorded as 104%; with Rattus norvegicus [2] it was 116%.

Consider `CCCCC1(O)C2=NCC3(CCCCC3)CN2c2ccccc21.Cl` (stereo unspecified), for which the Blood glucose with Rattus norvegicus [1] was 60%; with Rattus norvegicus [2] it was 68%. The Relative potency in the experiment listed under Rattus norvegicus [3] is on record as 3.69.

For the molecule `C=CCC1(O)C2=NCC(C)(C)CN2c2ccccc21.Cl` (stereo unspecified), the Blood glucose with Rattus norvegicus [1] was 86%; in the experiment with Rattus norvegicus [2] it was 74%.

For `CC1(C)CN=C2N(C1)c1ccccc1C2(O)C1CC1.Cl` (stereo unspecified), the Blood glucose with Rattus norvegicus [1] is recorded as 83%; in the experiment on Rattus norvegicus [2] it was 81%. Moreover, in the experiment filed under Rattus norvegicus [3], the Relative potency is reported as 0.11.

In the case of `CCC1(O)C2=NCC(C)(C)CN2c2ccccc21.Cl` (stereo unspecified), the Blood glucose is 89% with Rattus norvegicus [1] and 93% with Rattus norvegicus [2].

In the case of `CC(C)(C)CC1(O)C2=NCC(C)(C)CN2c2ccccc21.Cl` (stereo unspecified), the figures for the Blood glucose in the experiment with Rattus norvegicus [1] and with Rattus norvegicus [2] were 68% and 81%, respectively. Further, in the experiment filed under Rattus norvegicus [3], the Relative potency is reported as 0.65.

In the case of `CC1(C)CN=C2N(C1)c1ccccc1C2(NS(C)(=O)=O)c1ccccc1.Cl` (stereo unspecified), the Blood glucose in the experiment on Rattus norvegicus [1] was 76%; with Rattus norvegicus [2] it was 67%. This molecule also returned a Relative potency in the experiment filed under Rattus norvegicus [3] of 0.04.

On to `CCCC(=O)NC1(c2ccccc2)C2=NCC(C)(C)CN2c2ccccc21.Cl` (stereo unspecified), for which the Blood glucose with Rattus norvegicus [1] is 101%; in the experiment with Rattus norvegicus [2], 77%.

With `CCCCC1(O)C2=NCC(C)(C)CN2c2ccccc21.Cl` (stereo unspecified), the Blood glucose in the experiment with Rattus norvegicus [1] was 58%; in the experiment on Rattus norvegicus [2] it was 67%.

For `Cl.OC1(c2ccc3ccccc3c2)C2=NCCCN2c2ccccc21` (stereo unspecified), the Blood glucose in the experiment with Rattus norvegicus [1] was 88%; with Rattus norvegicus [2] it was 64%. For the same molecule, the Relative potency in the experiment listed under Rattus norvegicus [3] came out at 0.01.

As to `Cl.OC1(c2ccccc2)C2=NCCCN2c2ccccc21` (stereo unspecified), the Blood glucose was 86% in the experiment on Rattus norvegicus [1] and 82% with Rattus norvegicus [2]. The same molecule displayed a Relative potency in the experiment listed under Rattus norvegicus [3] of 0.52.

For `Cl.OC1(CC2CCCCC2)C2=NCCCN2c2ccccc21` (stereo unspecified), the Blood glucose was 77% in the experiment on Rattus norvegicus [1] and 81% with Rattus norvegicus [2]. This molecule also registered a Relative potency in the experiment listed under Rattus norvegicus [3] of 0.12.

Take `CC(C)CC1(O)C2=NCCCN2c2ccccc21.Cl` (stereo unspecified): the Blood glucose is listed as 79% in the experiment on Rattus norvegicus [1] and 86% in the experiment with Rattus norvegicus [2].

On to `CCOCCCCC1(O)C2=NCCCN2c2ccccc21.Cl` (stereo unspecified), for which the Blood glucose in the experiment with Rattus norvegicus [1] was 100%; with Rattus norvegicus [2] it was 96%.

For `COCC(C)CC1(O)C2=NCCCN2c2ccccc21.Cl` (stereo unspecified), the Blood glucose is 94% in the experiment on Rattus norvegicus [1] and 98% in the experiment with Rattus norvegicus [2].

Regarding `CC1(C)CN=C2N(C1)c1ccccc1C2(O)c1ccccc1.Cl` (stereo unspecified), the Blood glucose is recorded as 90% with Rattus norvegicus [1] and 75% in the experiment on Rattus norvegicus [2]. The Relative potency in the experiment listed under Rattus norvegicus [3] turned out to be 1.

Take `COCC(C)CC1(O)C2=NCC(C)(C)CN2c2ccccc21.Cl` (stereo unspecified): the Blood glucose in the experiment on Rattus norvegicus [1] is recorded as 73%; in the experiment with Rattus norvegicus [2] it was 72%. For the same molecule, the Relative potency in the experiment listed under Rattus norvegicus [3] is 0.47.

`CC(=O)NC1(c2ccccc2)C2=NCC3(CCCC3)CN2c2ccccc21.Cl` (stereo unspecified): the figures for the Blood glucose in the experiment with Rattus norvegicus [1] and in the experiment with Rattus norvegicus [2] were 99% and 90%, respectively.

Turning to `CC(C)CC1(O)C2=NCC(C)(C)CN2c2ccccc21.Cl` (stereo unspecified), the Blood glucose in the experiment with Rattus norvegicus [1] is 88%; with Rattus norvegicus [2], 77%. For the same molecule, the Relative potency in the experiment filed under Rattus norvegicus [3] stood at 0.69.

With `Cl.OCC#CC1(O)C2=NCCCN2c2ccccc21` (stereo unspecified), the Blood glucose with Rattus norvegicus [1] and with Rattus norvegicus [2] was 94% each time.

On to `CC(=O)NC1(c2cccc(Cl)c2)C2=NCCCN2c2ccccc21.Cl` (stereo unspecified), for which the Blood glucose in the experiment with Rattus norvegicus [1] is listed as 89%; with Rattus norvegicus [2], 85%. This molecule also showed a Relative potency in the experiment filed under Rattus norvegicus [3] of 0.5.

Consider `Cl.NC1(c2cccc(Cl)c2)C2=NCCCN2c2ccccc21` (stereo unspecified), for which the Blood glucose with Rattus norvegicus [1] was 95%; in the experiment on Rattus norvegicus [2], 84%.

As for `COCCCCC1(O)C2=NCC(C)(C)CN2c2ccccc21.Cl` (stereo unspecified), the Blood glucose in the experiment on Rattus norvegicus [1] is 79%; with Rattus norvegicus [2] it was 87%. Further, in the experiment filed under Rattus norvegicus [3], the Relative potency came to 0.05.

As for `CCC(CC)CC1(O)C2=NCCCN2c2ccccc21.Cl` (stereo unspecified), the Blood glucose is listed as 82% in the experiment on Rattus norvegicus [1] and 68% with Rattus norvegicus [2]. Moreover, the Relative potency in the experiment filed under Rattus norvegicus [3] amounted to 0.86.

Consider `Cl.OC1(c2cccc(Cl)c2)C2=NCCCN2c2ccccc21` (stereo unspecified), for which the Blood glucose in the experiment on Rattus norvegicus [1] is 99%; in the experiment with Rattus norvegicus [2], 84%.

For `CC(=O)NC1(c2ccccc2)C2=NCCCN2c2ccccc21.Cl` (stereo unspecified), the Blood glucose is reported as 76% in the experiment on Rattus norvegicus [1] and 75% with Rattus norvegicus [2]. The molecule also came in with a Relative potency in the experiment filed under Rattus norvegicus [3] of 0.03.

Take `CCCCCCC1(O)C2=NCC(C)(C)CN2c2ccccc21.Cl` (stereo unspecified): the Blood glucose with Rattus norvegicus [1] was 103%; in the experiment on Rattus norvegicus [2] it was 107%.

With `CC(C)CCC1(O)C2=NCC(C)(C)CN2c2ccccc21.Cl` (stereo unspecified), the Blood glucose with Rattus norvegicus [1] was 65%; in the experiment on Rattus norvegicus [2] it was 78%.

`COCCCCC1(O)C2=NCCCN2c2ccccc21.Cl` (stereo unspecified): the results for the Blood glucose with Rattus norvegicus [1] and with Rattus norvegicus [2] were 86% and 87%, respectively.

For the molecule `CCOCCCCC1(O)C2=NCC(C)(C)CN2c2ccccc21.Cl` (stereo unspecified), the Blood glucose was 88% in the experiment with Rattus norvegicus [1] and 86% with Rattus norvegicus [2].

Regarding `Cl.OC1(c2ccccc2)C2=NCC3(CCCCCC3)CN2c2ccccc21` (stereo unspecified), the figures for the Blood glucose in the experiment on Rattus norvegicus [1] and with Rattus norvegicus [2] were 87% and 76%, respectively. This molecule yielded a Relative potency in the experiment filed under Rattus norvegicus [3] of 0.3.

In the case of `Cl.OC1(c2ccccc2)C2=NCC3(CCCC3)CN2c2ccccc21` (stereo unspecified), the Blood glucose is reported as 75% in the experiment with Rattus norvegicus [1] and 71% in the experiment on Rattus norvegicus [2]. In the experiment listed under Rattus norvegicus [3], this molecule yielded a Relative potency of 0.1.

On to `CC(CCC1(O)C2=NCCCN2c2ccccc21)c1ccccc1.Cl` (stereo unspecified), for which the Blood glucose in the experiment with Rattus norvegicus [1] is 99%; with Rattus norvegicus [2], 88%.

For the molecule `COC(C)CCC1(O)C2=NCCCN2c2ccccc21.Cl` (stereo unspecified), the Blood glucose in the experiment with Rattus norvegicus [1] was 88%; in the experiment on Rattus norvegicus [2], 95%.

`Cc1ccc(S(=O)(=O)NC(=O)NC2(c3ccccc3)C3=NCC(C)(C)CN3c3ccccc32)cc1.Cl` (stereo unspecified): the results for the Blood glucose in the experiment with Rattus norvegicus [1] and in the experiment on Rattus norvegicus [2] were 101% and 90%, respectively.

Regarding `CC(=O)NC1(c2ccccc2)C2=NCC(C)(C)CN2c2ccccc21.Cl` (stereo unspecified), the Blood glucose in the experiment with Rattus norvegicus [1] is on record as 85%; in the experiment with Rattus norvegicus [2], 77%. For the same molecule, the Relative potency in the experiment filed under Rattus norvegicus [3] came out at 0.03.

Regarding `COC(C)CCC1(O)C2=NCC(C)(C)CN2c2ccccc21.Cl` (stereo unspecified), the results for the Blood glucose in the experiment with Rattus norvegicus [1] and in the experiment on Rattus norvegicus [2] were 69% and 73%, respectively. In the experiment filed under Rattus norvegicus [3], this molecule had a Relative potency of 1.1.

As to `CC1(C)CN=C2N(C1)c1ccccc1C2(O)CCCCOCc1ccccc1.Cl` (stereo unspecified), the Blood glucose is 76% in the experiment on Rattus norvegicus [1] and 91% in the experiment on Rattus norvegicus [2].

Turning to `CC(=O)NC1(c2ccc3ccccc3c2)C2=NCCCN2c2ccccc21.Cl` (stereo unspecified), the Blood glucose is recorded as 104% in the experiment with Rattus norvegicus [1] and 100% with Rattus norvegicus [2].

For `CC(=O)NC1(c2ccccc2)C2=NCCCCN2c2ccccc21.Cl` (stereo unspecified), the Blood glucose was 86% in the experiment with Rattus norvegicus [1] and 73% in the experiment on Rattus norvegicus [2]. Moreover, the Relative potency in the experiment listed under Rattus norvegicus [3] is given as 0.13.

`CC1(C)CN=C2N(C1)c1ccccc1C2(O)CC1CCCCC1.Cl` (stereo unspecified): the Blood glucose in the experiment on Rattus norvegicus [1] is recorded as 79%; in the experiment on Rattus norvegicus [2], 84%.

Regarding `Cl.OC1(c2ccccc2)C2=NCC3(CCCCC3)CN2c2ccccc21` (stereo unspecified), the Blood glucose is listed as 78% in the experiment with Rattus norvegicus [1] (100 mg/kg) and 60% in the experiment on Rattus norvegicus [2] (100 mg/kg). In the experiment filed under Rattus norvegicus [3], this molecule returned a Relative potency of 1.33.

Consider `Cl.OC1(c2ccccc2)C2=NCC3(CCCCC3)CN2c2ccccc21` (single isomer, unassigned; (+)), for which the Blood glucose with Rattus norvegicus [1] (100 mg/kg) is given as 82%; in the experiment on Rattus norvegicus [2] (100 mg/kg) it was 69%.

`Cl.OC1(c2ccccc2)C2=NCC3(CCCCC3)CN2c2ccccc21` (single isomer, unassigned; (-)): the Blood glucose with Rattus norvegicus [1] (100 mg/kg) is 81%; in the experiment on Rattus norvegicus [2] (100 mg/kg), 71%.
